Calls of active or inactive are those of the source.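 The calls were made as follows: active = compounds raising caspase signal with a fitted AC50 no higher than the top valid dose tested; inconclusive = flat fit at partial mid-level activity, or unreliable fit; inactive = the rest.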
Test system: not listed separately
Assay: apoptosis induction, Flag-A1-IRES-BIM fibroblasts – cell-based, alternate A1 construct, Caspase-Glo luminescence, dry powder, A1 inhibitor project, dose response (AID 488891)
Conditions: MEF Flag-A1-IRES-BIM, caspase-Glo luminescence, 3 h; at 150 µM (top of the series)
How it was run: (§1)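 Detection: Luminescence with CaspaseGlo reagent | Material: Mouse embryonic fibroblasts primed with Flag-A1-IRES-BIM construct | Incubation: 3 h compounds at 37 °C, 1 h detection reagent at RT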

For CC(=O)OC(C)(C)/C=C/C(=O)[C@](C)(O)C1[C@H](O)C[C@@]2(C)C3CC=C4C(C[C@H](O)C(=O)C4(C)C)[C@]3(C)C(=O)C[C@]12C (stereo not given in full), the caspase activation was 3.76% (inactive).
For C=C1[C@@H](C)[C@H]2[C@H](Cc3ccccc3)NC(=O)[C@]23[C@H](OC(C)=O)/C=C/[C@](C)(O)C(=O)[C@@H](C)C/C=C/[C@H]3[C@@H]1O, the caspase activation was 1.11% (inactive).
In the case of COc1cc(/C=C(/C#N)c2nc3ccccc3[nH]2)ccc1OCC(=O)Nc1ccccc1C(C)C, the caspase activation is reported as 0.299% (inactive).

Test system: MEF Flag-A1-IRES-BIM, caspase-Glo luminescence, 3 h
Assay: as above
Conditions: not given
How it was run: as §1

In order of rising AC50:
1. C/C1=C/C(=O)O[C@@H]2C[C@@H](CC[C@H](C)/C=C\CC1)O[C@@](O)(C1CSC(=O)N1)C2 (stereo not given in full)  0.607 µM
2. O=C(CCl)N=c1sccn1Cc1ccccc1Cl  1.28 µM
3. Nc1nc(F)nc2c1ncn2[C@@H]1O[C@H](CO)[C@@H](O)[C@H]1O  1.5 µM
4. COc1cccc(C(=O)C(C#N)=C(SC)SC)c1  1.64 µM
5. Cn1c(=NC(=O)CCl)sc2ccccc21  3.46 µM
6. Cc1cccc(NC(=O)/C(C#N)=C/c2cn(CC(=O)NCc3ccco3)c3ccccc23)c1  3.76 µM
7. CCc1cc2c(=O)c(-c3cnn(-c4ccccc4)c3)c(C)oc2cc1OCC(=O)Nc1cccc(C)c1  5.29 µM
8. Cc1ccc(CS(=O)(=O)c2ncc(Cl)c(C(=O)Nc3nnc(C(C)C)s3)n2)cc1  5.49 µM
9. C=C1[C@@H](C)[C@H]2[C@H](Cc3ccccc3)NC(=O)[C@]23OC(=O)/C=C\[C@H](O)CCC[C@@H](C)C/C=C/[C@H]3[C@@H]1O  6.46 µM
10. COc1cc(CN2CCN(c3cc(C)ccc3C)CC2)ccc1O  7.24 µM
11. CC(=O)N[C@H]1[C@H](O[C@H]2CC[C@@]3(C)C(CC[C@]4(C)C3CC=C3[C@@H]5CC(C)(C)CC[C@]5(C(=O)OC5OCC(O)C(O)C5O)C(O)C[C@]34C)C2(C)C)O[C@H](COC2OCC(O)C(OC3OCC(O)C(O)C3O)C2O)[C@@H](O[C@@H]2O[C@@H](C)[C@H](O)[C@@H](O)[C@H]2O[C@@H]2O[C@@H](C)[C@H](O)[C@@H](O)[C@H]2O)[C@@H]1O (stereo not given in full)  7.88 µM
12. O=C(Oc1cccc(/C=N/Nc2nc(Nc3ccccc3)nc(N3CCOCC3)n2)c1)c1ccco1  8.01 µM
13. Cc1cc(C(=O)CCl)c(C)n1CCc1ccc(Cl)cc1  9 µM
14. COc1ccc(N(C(=O)CCl)C(C(=O)NCCc2ccccc2)c2cccs2)cc1Cl (stereo not given)  9.36 µM
15. CCOC(=O)CSC1=N/C(=C/c2ccc(-n3cncn3)cc2)C(=O)N1C(C)=O  11.1 µM
16. CCc1nnc(NC(=O)c2nc(S(=O)(=O)Cc3ccccc3)ncc2Cl)s1  11.6 µM
17. Cc1cccc(CS(=O)(=O)c2ncc(Cl)c(C(=O)Nc3nnc(C(C)C)s3)n2)c1  12 µM
18. Cc1c(C=O)c(C=O)c(C)n1Cc1ccccc1  12.9 µM
19. CCSc1nnc(NC(=O)c2nc(S(=O)(=O)Cc3ccc(F)cc3)ncc2Cl)s1  13.1 µM
20. Cc1ccc(Sc2c([N+](=O)[O-])c(=O)n(C)c3ccccc23)cc1  13.4 µM
21. Cc1c(CCOC(=O)c2ccc(N3CCOCC3)c([N+](=O)[O-])c2)sc[n+]1CC#N  14.2 µM

With CC(C)(C)n1nc(-c2ccc(Cl)cc2)c2c(N)ncnc21 the AC50 was > 150 µM (inactive).

— PubChem BioAssay AID488891 (Broad Institute, 2010)
